This is an account of results in paper PMC9082043 (RSC Advances, 2018).

As usually defined, the IC50 is the concentration needed to halve the response being measured.

Where two headings read alike, the source gives them in different places.

Test [1] concerns HL-7702 (human liver normal cells). Nature of the test: MTT cytotoxicity assay, HL-7702 normal cells. It counts as cell-based. The settings on record: L02, 48 h, read-out: IC50 HL-7702. The procedure, abridged:
(§1)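 MTT assay on HepG2, SK-OV-3, NCI-H460, BEL-7404 and normal HL-7702 cells, with 5-fluorouracil and cisplatin run alongside as positive controls.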

In test [2] the test system is HepG2 (human liver cancer cells). Nature of the test: MTT antiproliferative assay, HepG2. It counts as cell-based. To be noted: read-out: IC50 HepG2. Summed up:
as §1
In general terms: Tetrazolium dyes change colour on reduction, which living cells bring about.

The test system of test [3] is SK-OV-3 (human ovarian cancer cells). The test can be described thus: MTT antiproliferative assay, SK-OV-3. The class given is cell-based. The settings on record: read-out: IC50 SKOV-3. Summed up: as §1
The test system of test [4] is NCI-H460 (human large cell lung cancer cells). Nature of the test: MTT antiproliferative assay, NCI-H460. The class given is cell-based. The settings on record: read-out: IC50 NCI-H460. The procedure, abridged:
as §1

Test [5] concerns BEL-7404 (human liver cancer cells). The test can be described thus: MTT antiproliferative assay, BEL-7404. To be noted: read-out: IC50 BEL-7404, 48 h, mean ± SD of three experiments. The class given is cell-based. Summed up:
as §1

The subject of the next test is HepG2 xenograft. Nature of the test: In vivo antitumor activity, HepG2 xenograft model. Further details: species or system SPF BALB/c nude mice. Summed up:
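HepG2 xenografts in SPF BALB/c nude mice, randomised into vehicle, low-dose (10 mg kg−1), high-dose (20 mg kg−1) and paclitaxel (5 mg kg−1) groups. All were injected in 5% DMSO/saline (v/v). Tumours were measured twice weekly in two dimensions to give volume, mean ± SD, n = 6. The relative tumour increment rate (T/C, %) was taken at day 41.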

Where [6] appears, read: MTT, 48 h, mean ± SD of three experiments.

For the compound `O=c1[nH]cc(F)c(=O)[nH]1` [5-FU, 5-fluorouracil], the IC50 in test [1] was 58.7 ± 2.31 µM; in test [2] (Homo sapiens, HepG2, 48 h), 32 ± 0.56 µM; in test [3] (Homo sapiens, SK-OV-3, 48 h) it was 26.3 ± 0.57 µM; in test [4] (Homo sapiens, NCI-H460, 48 h), 45.4 ± 0.94 µM.
With `N.N.[Cl][Pt][Cl]` [Cisplatin, cisplatin], the IC50 was found to be 10.1 ± 0.71 µM in test [2] (setting [6]), 15.6 ± 1.7 µM in test [3] (setting [6]), 20.4 ± 0.5 µM in test [4] (setting [6]) and 14.7 ± 0.66 µM in test [5].
Take `CC(=O)O[C@H]1C(=O)[C@@]2(C)[C@H]([C@H](OC(=O)c3ccccc3)[C@]3(O)C[C@H](OC(=O)[C@H](O)[C@@H](NC(=O)c4ccccc4)c4ccccc4)C(C)=C1C3(C)C)[C@]1(OC(C)=O)CO[C@@H]1C[C@@H]2O` [Paclitaxel, paclitaxel]: the “T/C value (relative tumor increment rate)” value with HepG2 xenograft (5 mg kg^−1 dose) is reported as 19.0%. For the same compound, the “effect on tumour volume in mice” value with HepG2 xenograft (3a1 10 and 20 mg kg^−1, paclitaxel 5 mg kg^−1, compared with control) is given as “significantly inhibited the increase in the tumour volume”.
